ChEMBL document CHEMBL1147632, “2-(N-acyl) and 2-N-acyl-N(6)-substituted analogues of adenosine and their affinity at the human adenosine receptors” (Bioorg Med Chem Lett, 2004)

Assays:
Adenosine receptor A3 = target: T1, Adenosine receptor A3 (Homo sapiens, UniProt P0DMS8); experiment: Displacement of [3H]NECA from human adenosine A3 receptor in stably transfected HEK cells; format: cell-based, HEK293
T1 sequence (P0DMS8 whole entry): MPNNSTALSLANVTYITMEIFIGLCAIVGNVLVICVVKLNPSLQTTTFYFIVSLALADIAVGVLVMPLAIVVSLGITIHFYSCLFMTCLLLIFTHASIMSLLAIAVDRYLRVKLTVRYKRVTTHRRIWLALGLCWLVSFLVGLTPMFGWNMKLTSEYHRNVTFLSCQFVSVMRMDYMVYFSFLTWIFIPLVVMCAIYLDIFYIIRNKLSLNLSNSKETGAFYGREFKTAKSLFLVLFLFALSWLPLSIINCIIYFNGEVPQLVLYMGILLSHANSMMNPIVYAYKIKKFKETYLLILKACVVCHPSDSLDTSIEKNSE
Outline: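 Competition for specific [³H]NECA binding at human recombinant A3 receptor stably transfected into HEK cells; Ki reported in nM.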

Adenosine receptor A1 = target: T2, Adenosine receptor A1 (Homo sapiens, UniProt P30542); experiment: Displacement of [3H]CCPA from human adenosine A1 receptor expressed in CHO cells; format: cell-based
T2 sequence (P30542 whole entry): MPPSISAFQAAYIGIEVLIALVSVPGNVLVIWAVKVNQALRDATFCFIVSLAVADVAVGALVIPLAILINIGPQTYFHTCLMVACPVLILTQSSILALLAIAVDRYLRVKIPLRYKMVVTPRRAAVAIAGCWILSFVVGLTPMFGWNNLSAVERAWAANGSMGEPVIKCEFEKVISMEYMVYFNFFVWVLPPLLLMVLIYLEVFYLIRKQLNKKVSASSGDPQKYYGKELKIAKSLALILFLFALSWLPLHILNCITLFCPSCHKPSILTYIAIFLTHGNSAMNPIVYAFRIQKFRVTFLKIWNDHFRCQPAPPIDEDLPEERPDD

[1] = target: Adenosine receptors; A1 & A2a (Homo sapiens) (UniProt P30542+P29274); experiment: Ratio of binding affinity for adenosine A2A receptor to adenosine A1 receptor; format: protein assay
Adenosine receptors; A1 & A2a (Homo sapiens), sequence (P29274 whole entry, looked up, one chain of several): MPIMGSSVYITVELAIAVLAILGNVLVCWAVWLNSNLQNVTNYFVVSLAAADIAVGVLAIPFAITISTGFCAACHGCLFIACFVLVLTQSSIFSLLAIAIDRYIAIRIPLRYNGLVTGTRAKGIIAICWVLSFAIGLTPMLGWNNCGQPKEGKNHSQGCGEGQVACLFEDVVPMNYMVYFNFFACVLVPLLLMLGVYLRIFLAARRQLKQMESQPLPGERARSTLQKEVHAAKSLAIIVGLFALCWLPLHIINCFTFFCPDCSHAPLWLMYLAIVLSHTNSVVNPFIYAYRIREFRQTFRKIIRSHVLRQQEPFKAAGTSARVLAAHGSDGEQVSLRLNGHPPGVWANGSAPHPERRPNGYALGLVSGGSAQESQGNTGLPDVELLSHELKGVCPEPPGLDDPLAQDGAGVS

[2] = target: Adenosine receptors; A1 & A3 (Homo sapiens) (UniProt P30542+P0DMS8); experiment: Ratio of binding affinity for adenosine A3 receptor to adenosine A1 receptor; format: protein assay
Adenosine receptor A2a = Adenosine receptor A2a (Homo sapiens, UniProt P29274); experiment: Displacement of [3H]NECA from human adenosine A2A receptor in stably transfected CHO cells; format: cell-based
Adenosine receptor A2a, sequence (P29274 whole entry): as the sequence (P29274 whole entry, looked up, one chain of several) above
Outline: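 Radioligand displacement of specific [³H]NECA binding to human recombinant A2A receptor stably expressed in CHO cells; affinity given as Ki (nM).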

[3] = target: T3, Adenosine receptor A2b (Homo sapiens) (UniProt P29275); experiment: Potency NECA-induced signal mediated by human A2B receptor in CHO cells at 100 uM; format: cell-based
T3 sequence (whole entry): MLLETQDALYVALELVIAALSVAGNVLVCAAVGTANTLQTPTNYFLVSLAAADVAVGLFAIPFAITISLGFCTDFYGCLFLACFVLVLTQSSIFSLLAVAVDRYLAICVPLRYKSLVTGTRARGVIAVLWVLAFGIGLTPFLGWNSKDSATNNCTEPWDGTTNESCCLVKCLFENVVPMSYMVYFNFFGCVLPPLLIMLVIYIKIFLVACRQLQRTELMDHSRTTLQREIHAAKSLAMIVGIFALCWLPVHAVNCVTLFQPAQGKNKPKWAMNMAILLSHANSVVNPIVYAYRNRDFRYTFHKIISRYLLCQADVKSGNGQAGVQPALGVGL
Outline: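 Adenylyl cyclase activation measured in membranes from CHO cells stably transfected with human A2B receptor; test compounds at […], response expressed as percent of maximal NECA signal.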

| Ki (Adenosine receptor A3) [nM] | Ki (Adenosine receptor A1) [nM] | Ratio [1] | Ratio [2] | Ki (Adenosine receptor A2a) [nM] | Potency [3] [%] | Compound |
| --- | --- | --- | --- | --- | --- | --- |
| 2760 | 1620 | 1.1 | 1.7 | 1780 | < 20 | Nc1nc(NC(=O)C2CCCCC2)nc2c1ncn2[C@@H]1O[C@H](CO)[C@@H](O)[C@H]1O |
| 181 | 207 | 37 | 0.9 | 7750 | < 20 | CCNc1nc(NC(=O)CC2CCCCC2)nc2c1ncn2[C@@H]1O[C@H](CO)[C@@H](O)[C@H]1O |
|  |  |  |  |  | < 20 | OC[C@H]1O[C@@H](n2cnc3c(NC4CCCC4)nc(Cl)nc32)[C@H](O)[C@@H]1O |
| 2710 | 432 | 11 | 6 | 4570 | < 20 | Nc1nc(NC(=O)CCc2ccccc2)nc2c1ncn2[C@@H]1O[C@H](CO)[C@@H](O)[C@H]1O |
| 1040 | 252 | 8 | 4 | 2000 | < 20 | Nc1nc(NC(=O)CCC2CCCC2)nc2c1ncn2[C@@H]1O[C@H](CO)[C@@H](O)[C@H]1O |
| 900 | 70.7 | 58 | 13 | 4100 | < 20 | Nc1nc(NC(=O)/C=C/c2ccccc2)nc2c1ncn2[C@@H]1O[C@H](CO)[C@@H](O)[C@H]1O |
| 1410 | 31.8 | 69 | 44 | 2180 | < 20 | O=C(CCC1CCCC1)Nc1nc(NC2CCCC2)c2ncn([C@@H]3O[C@H](CO)[C@@H](O)[C@H]3O)c2n1 |
| 1060 | 733 | 3 | 1.4 | 1940 | < 20 | Nc1nc(NC(=O)CCCC2CCCCC2)nc2c1ncn2[C@@H]1O[C@H](CO)[C@@H](O)[C@H]1O |
| 1010 | 5450 | 2 | 0.2 | 10800 | < 20 | CCNC(=O)[C@H]1O[C@@H](n2cnc3c(N)nc(NC(=O)CCC4CCCC4)nc32)[C@H](O)[C@@H]1O |
| 1250 | 20.7 | 273 | 60 | 5660 | < 20 | O=C(CCc1ccccc1)Nc1nc(NC2CCCC2)c2ncn([C@@H]3O[C@H](CO)[C@@H](O)[C@H]3O)c2n1 |
| 1230 | 342 | 7 | 4 | 2410 | < 20 | Nc1nc(NC(=O)CC2CCCCC2)nc2c1ncn2[C@@H]1O[C@H](CO)[C@@H](O)[C@H]1O |
